Columns and labels:
[1] = Cytotoxicity against human iPSC-derived neurons assessed as effect on cell-rounding; format: tissue-based; conditions: induced pluripotent stem cell-derived neuron
[2] = Cytotoxicity against human iPSC-derived neurons assessed as decrease in SNAP25 signal; format: tissue-based; conditions: induced pluripotent stem cell-derived neuron
[3] = system: HEK293; test: Cytotoxicity against HEK293 cells assessed inhibition of cell proliferation after 24 hrs by MTT assay; format: cell-based; conditions: Homo sapiens, HEK293, 24 h
Procedure, shortened: (§1)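 HEK293T cells in DMEM with 10% FBS and 1% Pen Strep were seeded at 5,000 cells/well and left 24 h at 37 °C, 5% CO2. Compounds were then added as 2-fold dilutions from 100 to 3.13 μM (1% DMSO) for 24 h. MTT was added for 4 h, and formazan was dissolved in acidified isopropanol. A570 was read with 630 nm background subtracted, normalized to DMSO control, and fitted with a four-parameter curve for IC50.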

[4] = system: HEK293; test: Cytotoxicity against HEK293 cells assessed inhibition of cell proliferation up to 100 uM after 24 hrs by MTT assay; format: cell-based; conditions: human, hek293, 24 h; procedure, shortened: as §1

SMILES	Activity [1]	Activity [2]	IC50 [3]	Activity [4]
CS(=O)(=O)SCCCCCCCN(O)C(=O)/C=C/c1ccc(Cl)cc1Cl	Non-Toxic	Non-Toxic		
CS(=O)(=O)SCCCCCCN(O)C(=O)/C=C/c1ccc(Cl)cc1Cl	Non-Toxic	Non-Toxic	60 µM	
CS(=O)(=O)SCCCCCNC(=O)CC(CC(=O)NO)c1ccc(Cl)cc1Cl (configuration not stated)	Toxic	Toxic		
CS(=O)(=O)SCCCNC(=O)CC(CC(=O)NO)c1ccc(Cl)cc1Cl (configuration not stated)	Toxic	Toxic		Non-Toxic
CS(=O)(=O)SCCCCCCNC(=O)CC(CC(=O)NO)c1ccc(Cl)cc1Cl (configuration not stated)	Toxic	Toxic		
CCCCCNC(=O)CC(CC(=O)NO)c1ccc(Cl)cc1Cl (configuration not stated)				Non-Toxic
CS(=O)(=O)SCCCCCN(O)C(=O)/C=C/c1ccc(Cl)cc1Cl	Non-Toxic	Non-Toxic		
CS(=O)(=O)SCCCCNC(=O)CC(CC(=O)NO)c1ccc(Cl)cc1Cl (configuration not stated)	Toxic	Toxic		

Source: ChEMBL document CHEMBL4665791 (J Med Chem, 2020)
